Data from ChEMBL document CHEMBL4387708, “Enhancement of Benzothiazoles as Pteridine Reductase-1 Inhibitors for the Treatment of Trypanosomatidic Infections” (J Med Chem, 2019).
The source made the active and inactive calls. The calls are words filed in the database; no cut-off is given here.

Key:
[1] = target: Voltage-gated inwardly rectifying potassium channel KCNH2 (Homo sapiens, UniProt Q12809); assay: Displacement of Tracer Red from human ERG by fluorescence polarization assay
[2] = Mitochondrial toxicity in human 786-O cells measured after 6 hrs by MitoTracker Red chloromethyl-X-rosamine based assay; type: cell-based, 786-0
[3] = Cytotoxicity against human THP1 cells after 72 hrs by MTT assay; type: cell-based, THP-1; conditions: read-out: NOAEL
[4] = target: Cytochrome P450 2C9 (Homo sapiens, UniProt P11712); assay: Inhibition of human CYP2C9 expressed in baculovirus infected insect cells using beetle D-luciferin as substrate preincubated for 30 mins followed by NADPH addition and measured after 30 mins by CYP450-Glo assay
[5] = target: Cytochrome P450 3A4 (Homo sapiens, UniProt P08684); assay: Inhibition of human CYP3A4 expressed in baculovirus infected insect cells using beetle D-luciferin as substrate preincubated for 30 mins followed by NADPH addition and measured after 30 mins by CYP450-Glo assay
[6] = Selectivity ratio of IC50 for Leishmania major pteridine reductase 1 to IC50 for N-terminal His-tagged Trypanosoma brucei pteridine reductase 1
[7] = system: Trypanosoma cruzi; assay: Growth inhibition of trypomastigote form of Trypanosoma cruzi Y infected in human U2OS cells at 50 uM measured after 72 hrs by DRAQ5 DNA dye based confocal microscopic analysis relative to control; type: organism-based; conditions: for inhibition at 50 µM: Trypanosoma cruzi, Y, U2OS, read-out: GI
[8] = system: Trypanosoma brucei; assay: Inhibition of N-terminal His-tagged Trypanosoma brucei pteridine reductase 1 at 50 uM using di-hydrobiopterine as substrate measured at 1 min interval for 50 mins in presence of NADPH relative to control
Method in brief: (§1)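 Photometric PTR1 assay with NADPH and dihydrobiopterin substrate. H₄B formation is coupled non-enzymatically to cytochrome c reduction, read as signal increase at 550 nm.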

[9] = target: Cytochrome P450 2C19 (Homo sapiens, UniProt P33261); assay: Inhibition of human CYP2C19 expressed in baculovirus infected insect cells using beetle D-luciferin as substrate preincubated for 30 mins followed by NADPH addition and measured after 30 mins by CYP450-Glo assay
[10] = target: Cytochrome P450 2D6 (Homo sapiens, UniProt P10635); assay: Inhibition of human CYP2D6 expressed in baculovirus infected insect cells using beetle D-luciferin as substrate preincubated for 30 mins followed by NADPH addition and measured after 30 mins by CYP450-Glo assay
[11] = target: T1, Cytochrome P450 1A2 (Homo sapiens, UniProt P05177); assay: Inhibition of human CYP1A2 expressed in baculovirus infected insect cells using beetle D-luciferin as substrate preincubated for 30 mins followed by NADPH addition and measured after 30 mins by CYP450-Glo assay
T1 sequence (P05177 whole entry): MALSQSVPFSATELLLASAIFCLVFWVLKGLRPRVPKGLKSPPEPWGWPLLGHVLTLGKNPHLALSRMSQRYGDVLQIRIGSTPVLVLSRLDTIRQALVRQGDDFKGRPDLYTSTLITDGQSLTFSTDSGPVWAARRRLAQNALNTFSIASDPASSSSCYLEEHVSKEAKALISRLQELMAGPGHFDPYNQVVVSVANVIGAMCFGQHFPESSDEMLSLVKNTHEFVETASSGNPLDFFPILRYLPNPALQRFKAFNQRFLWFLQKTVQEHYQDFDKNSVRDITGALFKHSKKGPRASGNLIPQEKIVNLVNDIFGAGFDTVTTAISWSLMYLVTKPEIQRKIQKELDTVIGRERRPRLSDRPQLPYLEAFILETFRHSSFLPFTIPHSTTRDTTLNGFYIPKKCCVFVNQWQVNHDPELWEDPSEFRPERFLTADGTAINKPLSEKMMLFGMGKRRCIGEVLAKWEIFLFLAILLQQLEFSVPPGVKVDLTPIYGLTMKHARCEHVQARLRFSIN

[12] = Cytotoxicity against human U2OS cells assessed as reduction in cell number; type: cell-based
[13] = Inhibition of N-terminal His-tagged Trypanosoma brucei pteridine reductase 1 using di-hydrobiopterine as substrate measured at 1 min interval for 50 mins in presence of NADPH; method in brief: as §1
[14] = system: Trypanosoma brucei; assay: Growth inhibition of Trypanosoma brucei bloodstream forms at 10 uM measured after 72 hrs by resazurin-based fluorescence assay relative to control; type: organism-based; conditions: Trypanosoma brucei, read-out: GI
[15] = system: Trypanosoma brucei; assay: Inhibition of PTR1 in Trypanosoma brucei bloodstream forms assessed as potentiation of methotrexate-induced parasitic cell growth inhibition at 10 uM measured after 72 hrs by resazurin-based fluorescence assay (reference value: 19 +/- 6%)
Method in brief: (§2)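 Bloodstream-form T. brucei resazurin assay: 72 h at 37 °C, 5% CO₂, then fluorescence at ex 540/em 620 nm. Benzothiazole was tested at 10 μM alone and with 4 μM methotrexate. The index is the combination's activity divided by the sum of the activities of 10 μM benzothiazole and 4 μM methotrexate given separately.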

[16] = Cytotoxicity against human A549 cells after 48 hrs by Celltiter-glo assay; type: cell-based
[17] = system: Trypanosoma brucei; assay: Inhibition of PTR1 in Trypanosoma brucei bloodstream forms assessed as potentiation of methotrexate-induced parasitic cell growth inhibition by measuring potentiation index at 10 uM measured after 72 hrs by resazurin-based fluorescence assay relative to control (methotrexate); type: functional; method in brief: as §2
[18] = target: T2, Pteridine reductase 1 (Leishmania major) (UniProt Q01782); assay: Inhibition of Leishmania major pteridine reductase 1 at 50 uM using di-hydrobiopterine as substrate in presence of NADPH relative to control; method in brief: as §1
T2 sequence (whole entry): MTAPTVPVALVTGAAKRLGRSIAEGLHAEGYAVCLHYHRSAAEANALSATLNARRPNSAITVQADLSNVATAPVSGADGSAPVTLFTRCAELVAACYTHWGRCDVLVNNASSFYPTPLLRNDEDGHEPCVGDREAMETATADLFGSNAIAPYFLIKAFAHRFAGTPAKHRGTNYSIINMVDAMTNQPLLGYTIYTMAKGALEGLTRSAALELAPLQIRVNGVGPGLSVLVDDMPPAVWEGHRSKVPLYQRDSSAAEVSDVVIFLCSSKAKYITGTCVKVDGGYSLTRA

[19] = system: Leishmania infantum; assay: Growth inhibition of luciferase expressing Leishmania infantum axenic amastigotes infected in human THP1 cells at 10 uM measured after 72 hrs by steady-glo luminescence assay relative to control; type: organism-based; conditions: leishmania infantum, 72 h, 10 µM
[20] = target: T3, Pteridine reductase 1 (Leishmania major, UniProt Q01782); assay: Inhibition of Leishmania major pteridine reductase 1 using di-hydrobiopterine as substrate in presence of NADPH; method in brief: as §1
T3 sequence (Q01782 whole entry): T2 sequence (whole entry)

Chain of Cytochrome P450 2C9 (P11712 whole entry): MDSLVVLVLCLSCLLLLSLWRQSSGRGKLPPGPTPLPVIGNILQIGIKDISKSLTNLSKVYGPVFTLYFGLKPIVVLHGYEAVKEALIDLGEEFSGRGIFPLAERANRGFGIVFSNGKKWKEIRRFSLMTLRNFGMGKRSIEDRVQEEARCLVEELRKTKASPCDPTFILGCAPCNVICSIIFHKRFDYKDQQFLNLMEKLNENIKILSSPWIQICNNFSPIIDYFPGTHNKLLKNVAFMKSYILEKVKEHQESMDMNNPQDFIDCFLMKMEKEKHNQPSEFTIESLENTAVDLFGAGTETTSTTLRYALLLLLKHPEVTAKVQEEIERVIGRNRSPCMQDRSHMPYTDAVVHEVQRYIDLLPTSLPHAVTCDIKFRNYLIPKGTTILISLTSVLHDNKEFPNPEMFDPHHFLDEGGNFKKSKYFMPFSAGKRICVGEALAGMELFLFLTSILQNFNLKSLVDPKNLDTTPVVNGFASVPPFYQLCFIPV
Chain of Cytochrome P450 3A4 (P08684 whole entry): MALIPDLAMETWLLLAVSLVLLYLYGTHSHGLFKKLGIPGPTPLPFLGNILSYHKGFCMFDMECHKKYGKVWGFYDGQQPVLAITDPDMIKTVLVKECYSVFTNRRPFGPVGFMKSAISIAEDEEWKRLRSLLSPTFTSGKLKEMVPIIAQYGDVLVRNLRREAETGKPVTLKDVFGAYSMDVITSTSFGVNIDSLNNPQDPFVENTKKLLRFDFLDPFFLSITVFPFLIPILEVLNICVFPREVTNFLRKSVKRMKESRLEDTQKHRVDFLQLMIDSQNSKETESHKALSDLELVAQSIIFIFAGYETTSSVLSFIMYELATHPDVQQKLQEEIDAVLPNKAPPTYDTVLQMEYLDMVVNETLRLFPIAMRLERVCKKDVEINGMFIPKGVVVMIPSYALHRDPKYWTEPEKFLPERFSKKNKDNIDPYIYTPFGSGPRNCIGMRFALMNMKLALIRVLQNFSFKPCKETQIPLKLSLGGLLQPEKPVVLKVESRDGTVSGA
Chain of Voltage-gated inwardly rectifying potassium channel KCNH2 (Q12809 whole entry): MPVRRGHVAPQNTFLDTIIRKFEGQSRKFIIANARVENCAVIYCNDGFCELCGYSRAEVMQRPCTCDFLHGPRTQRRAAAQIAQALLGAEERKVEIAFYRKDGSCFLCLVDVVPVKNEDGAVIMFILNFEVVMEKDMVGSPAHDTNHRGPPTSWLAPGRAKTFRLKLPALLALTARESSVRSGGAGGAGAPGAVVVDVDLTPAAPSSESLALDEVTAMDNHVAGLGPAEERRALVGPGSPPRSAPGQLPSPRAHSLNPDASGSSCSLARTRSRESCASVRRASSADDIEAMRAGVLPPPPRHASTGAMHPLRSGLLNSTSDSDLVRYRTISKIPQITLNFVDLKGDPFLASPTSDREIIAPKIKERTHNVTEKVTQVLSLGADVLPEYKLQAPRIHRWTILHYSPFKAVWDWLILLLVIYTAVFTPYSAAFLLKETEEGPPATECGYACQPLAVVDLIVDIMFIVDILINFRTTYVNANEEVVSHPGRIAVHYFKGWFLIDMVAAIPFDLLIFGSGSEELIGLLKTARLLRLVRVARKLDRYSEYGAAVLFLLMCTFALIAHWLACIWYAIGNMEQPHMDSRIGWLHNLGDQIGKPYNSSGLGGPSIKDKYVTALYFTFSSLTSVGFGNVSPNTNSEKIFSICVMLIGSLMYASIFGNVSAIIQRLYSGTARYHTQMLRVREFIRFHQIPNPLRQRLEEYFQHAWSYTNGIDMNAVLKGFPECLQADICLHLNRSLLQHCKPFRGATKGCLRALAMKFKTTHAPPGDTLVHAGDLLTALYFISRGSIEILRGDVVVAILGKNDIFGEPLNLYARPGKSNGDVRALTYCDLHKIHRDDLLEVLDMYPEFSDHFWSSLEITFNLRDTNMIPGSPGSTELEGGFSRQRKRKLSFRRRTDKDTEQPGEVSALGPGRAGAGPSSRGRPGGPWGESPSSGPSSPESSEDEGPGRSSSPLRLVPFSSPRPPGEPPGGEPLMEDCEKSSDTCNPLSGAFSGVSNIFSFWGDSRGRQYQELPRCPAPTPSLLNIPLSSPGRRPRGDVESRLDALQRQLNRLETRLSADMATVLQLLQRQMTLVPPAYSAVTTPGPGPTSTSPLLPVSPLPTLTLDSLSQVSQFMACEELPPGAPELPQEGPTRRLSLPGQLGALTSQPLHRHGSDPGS
Chain of Cytochrome P450 2C19 (P33261 whole entry): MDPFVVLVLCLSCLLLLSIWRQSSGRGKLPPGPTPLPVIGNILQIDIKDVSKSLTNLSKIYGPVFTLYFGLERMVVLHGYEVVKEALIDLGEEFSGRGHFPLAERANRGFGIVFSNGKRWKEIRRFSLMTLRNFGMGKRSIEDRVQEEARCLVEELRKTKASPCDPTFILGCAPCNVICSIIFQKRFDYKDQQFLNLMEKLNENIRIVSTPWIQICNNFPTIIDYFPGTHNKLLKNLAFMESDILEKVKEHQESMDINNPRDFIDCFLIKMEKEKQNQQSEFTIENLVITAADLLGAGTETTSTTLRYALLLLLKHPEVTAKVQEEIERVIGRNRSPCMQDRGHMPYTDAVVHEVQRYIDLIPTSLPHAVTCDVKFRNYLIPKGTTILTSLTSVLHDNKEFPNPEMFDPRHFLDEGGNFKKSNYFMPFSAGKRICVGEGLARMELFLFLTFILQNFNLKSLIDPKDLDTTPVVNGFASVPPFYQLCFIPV
Chain of Cytochrome P450 2D6 (P10635 whole entry): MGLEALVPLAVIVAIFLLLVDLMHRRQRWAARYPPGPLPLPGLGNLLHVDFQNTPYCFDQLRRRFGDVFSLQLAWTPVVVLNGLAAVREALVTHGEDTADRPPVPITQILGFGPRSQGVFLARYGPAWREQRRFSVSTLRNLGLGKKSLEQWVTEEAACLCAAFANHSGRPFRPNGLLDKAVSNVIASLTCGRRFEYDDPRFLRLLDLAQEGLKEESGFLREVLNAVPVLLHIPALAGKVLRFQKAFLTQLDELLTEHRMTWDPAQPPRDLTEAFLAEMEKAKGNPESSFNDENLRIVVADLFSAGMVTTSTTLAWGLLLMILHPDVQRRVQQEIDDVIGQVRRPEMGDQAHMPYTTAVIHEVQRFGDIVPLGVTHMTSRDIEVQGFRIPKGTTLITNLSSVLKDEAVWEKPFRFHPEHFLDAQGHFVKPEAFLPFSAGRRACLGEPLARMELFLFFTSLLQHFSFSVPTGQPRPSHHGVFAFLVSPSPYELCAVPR

Compound | IC50 [1] | IC50 at 6 h [2] | MNTC at 72 h [3] | IC50 [4] | IC50 [5] | Ratio IC50 [6] | inhibition [8] | IC50 [9] | IC50 [10] | IC50 [11] | GI50 [12] | IC50 [13] | inhibition at 10 µM [14] | growth inhibition (GI) [15] | GI50 at 48 h [16] | Ratio [17] | inhibition [18] | growth inhibition (GI) [19] | inhibition at 50 µM [7] | IC50 ([20]; read-out: IC50) | also measured
N#Cc1ccc(CS(=O)(=O)c2ccc3nc(N)sc3c2)cc1 | > 25 µM | > 25 µM | > 25 µM | > 25 µM | < 10 µM | 2 to 100 | > 60% | 10 to 25 µM | < 10 µM | > 25 µM | > 25 µM | 3 µM | 9 to 13% | 48% | > 25 µM | 1.5 | 55.5% | Non-Toxic |  |  | growth inhibition (GI) ([7]; trypanosoma cruzi, 50 µM): Non-Toxic
Nc1nc2ccc(SCc3ccc(C(=O)NCc4ccccc4)cc3)cc2s1 | > 25 µM | > 25 µM | 10 to 25 µM | < 10 µM | < 10 µM | 2 to 100 | > 60% | < 10 µM | < 10 µM | > 25 µM | > 25 µM | 0.5 µM | 26 to 33% | 80% | < 10 µM | 1.6 | > 60% | Non-Toxic | 19.2% | 30 µM | 
Nc1nc2ccc(OCc3ccc(Cl)c(Cl)c3)cc2s1 | > 25 µM | > 25 µM | > 25 µM | > 25 µM | < 10 µM | 2 to 100 | > 60% | < 10 µM | 10 to 25 µM | < 10 µM | > 25 µM | 3.4 µM | 42 to 55% | 89% | > 25 µM | 1.2 | inactive | Non-Toxic | 7.24% |  | IC50 [20]: Not Active
COC(=O)C1CCN(C(=O)c2ccc(CSc3ccc4nc(N)sc4c3)cc2)CC1 | > 25 µM | > 25 µM | > 25 µM | > 25 µM | < 10 µM | 2 to 100 | > 60% | < 10 µM | < 10 µM | > 25 µM | > 25 µM | 0.93 µM | 42 to 53% | 93% | > 25 µM | 1.3 | > 60% | Non-Toxic | 16.3% | 15.1 µM | 
Nc1nc2ccc(SCc3ccc(Cl)c(Cl)c3)cc2s1 | > 25 µM | > 25 µM | > 25 µM | > 25 µM | < 10 µM | 2 to 100 | > 60% | < 10 µM | < 10 µM | 10 to 25 µM | > 25 µM | 0.9 µM | 41 to 46% | 65% | 10 to 25 µM | 1.1 | > 60% | Non-Toxic | 21.4% | 10 µM | 
